Experimental data published in ChEMBL document CHEMBL1154292, “Discovery and optimization of novel 4-[(aminocarbonyl)amino]-N-[4-(2-aminoethyl)phenyl]benzenesulfonamide ghrelin receptor antagonists” (Bioorg Med Chem Lett, 2009).

How the values were obtained:
[1] = biological target: T1, Growth hormone secretagogue receptor type 1 (Homo sapiens, UniProt Q92847); experiment: Agonist activity at human GHS-R1a assessed as maximum activation at 10 uM relative to ghrelin by aequorin assay; assay type: functional
Summary of the method: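 Agonist mode of the hGHS-R1a aequorin bioluminescence assay. Compound tested up to a maximum of 10 μM. Peak response is expressed as maximum % activation relative to ghrelin. Values are means of two or three experiments.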

[2] = biological target: T1, Growth hormone secretagogue receptor type 1; experiment: Inhibition of human GHS-R1a
[3] = biological target: T1, Growth hormone secretagogue receptor type 1; experiment: Inhibition of human GHS-R1a at 6.25 uM
[4] = biological target: T1, Growth hormone secretagogue receptor type 1; experiment: Displacement of [35S]MK0677 from human GHS-R1a
Summary of the method: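 Competitive binding at GHS-R1a using [35S]-MK-0677 as the radiolabeled probe. IC50 values are means of two or three experiments.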

[5] = biological target: T1, Growth hormone secretagogue receptor type 1; experiment: Antagonist activity at human GHS-R1a expressed in HEK293 cells assessed as inhibition of ghrelin-stimulated intracellular calcium mobilization; assay type: functional, cell-based
[6] = biological target: T2, Beta-3 adrenergic receptor (Homo sapiens, UniProt P13945); experiment: Inhibition of human adrenergic beta3 receptor
[7] = biological target: T2, Beta-3 adrenergic receptor; experiment: Agonist activity at human adrenergic beta3 receptor; assay type: functional

T1 sequence (Q92847 whole entry): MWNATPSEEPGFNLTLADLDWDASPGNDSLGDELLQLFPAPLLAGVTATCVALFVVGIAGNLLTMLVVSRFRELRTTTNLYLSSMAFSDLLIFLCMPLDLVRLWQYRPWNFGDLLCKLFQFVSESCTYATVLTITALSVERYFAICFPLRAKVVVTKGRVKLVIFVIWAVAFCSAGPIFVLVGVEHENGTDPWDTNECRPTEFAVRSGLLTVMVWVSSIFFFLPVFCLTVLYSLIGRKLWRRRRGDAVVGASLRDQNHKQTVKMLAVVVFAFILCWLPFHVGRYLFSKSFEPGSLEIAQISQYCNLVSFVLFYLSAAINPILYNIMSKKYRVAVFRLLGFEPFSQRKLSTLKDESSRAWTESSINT
T2 sequence (P13945 whole entry): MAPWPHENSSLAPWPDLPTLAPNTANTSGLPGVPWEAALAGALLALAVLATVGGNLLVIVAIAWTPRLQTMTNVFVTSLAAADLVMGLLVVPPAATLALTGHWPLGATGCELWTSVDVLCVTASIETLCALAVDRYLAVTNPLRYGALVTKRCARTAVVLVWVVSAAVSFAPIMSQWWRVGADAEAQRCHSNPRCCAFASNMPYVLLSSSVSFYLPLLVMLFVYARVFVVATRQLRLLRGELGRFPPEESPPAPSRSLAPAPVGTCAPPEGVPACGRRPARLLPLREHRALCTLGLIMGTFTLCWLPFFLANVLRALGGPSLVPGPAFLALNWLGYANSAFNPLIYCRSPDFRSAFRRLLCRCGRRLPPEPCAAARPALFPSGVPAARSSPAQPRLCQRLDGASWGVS

| SMILES | Activity [1] | IC50 [2] | further results |
| --- | --- | --- | --- |
| Cc1cccc(NC(=O)Nc2ccc(S(=O)(=O)Nc3ccc(CC(C)(C)N)cc3)cc2)c1 | 3% | 69 nM | – |
| Cc1ccc(NC(=O)Nc2ccc(S(=O)(=O)Nc3ccc(CC(C)(C)N)cc3)cc2)cc1 | 3% | 77 nM | – |
| CCCCCCNC(=O)Nc1ccc(S(=O)(=O)Nc2cccc(CCN)c2)cc1 | 13% | 625 nM | – |
| CCCCCCNC(=O)Nc1ccc(S(=O)(=O)Nc2ccc(CCCN)cc2)cc1 | 1% | 108 nM | – |
| CCCCCCNC(=O)Nc1ccc(S(=O)(=O)Nc2ccc(CC(C)(C)CN)cc2)cc1 | 2% | 444 nM | – |
| CCCCCCNC(=O)Nc1ccc(S(=O)(=O)Nc2ccc(CC(C)(C)O)cc2)cc1 | – | – | inhibition [3]: 48% |
| CCCCCCNC(=O)Nc1ccc(S(=O)(=O)Nc2ccc(CC(C)(C)NCC(F)(F)F)cc2)cc1 | 1% | 682 nM | – |
| CC(C)(N)Cc1ccc(NS(=O)(=O)c2ccc(NC(=O)NCc3ccccc3)cc2)cc1 | 4% | 128 nM | – |
| CC(C)c1ccc(NC(=O)Nc2ccc(S(=O)(=O)Nc3ccc(CC(C)(C)N)cc3)cc2)cc1 | 0% | 8 nM | – |
| CC(C)(N)Cc1ccc(NS(=O)(=O)c2ccc(NC(=O)Nc3ccccc3)cc2)cc1 | 1% | 263 nM | – |
| CCCNC(=O)Nc1ccc(S(=O)(=O)Nc2ccc(CC(C)(C)N)cc2)cc1 | 1% | 1650 nM | – |
| CC(C)(N)Cc1ccc(NS(=O)(=O)c2ccc(NC(=O)Nc3ccc(C(C)(C)C)cc3)cc2)cc1 | 1% | 16 nM | – |
| CCCCCCNC(=O)Nc1ccc(S(=O)(=O)Nc2ccc(CC(C)(C)NC[C@H](O)COc3ccc(O)cc3)cc2)cc1 | – | – | IC50 [4]: 13 nM; IC50 [5]: 40 nM |
| CCCCCCNC(=O)Nc1ccc(S(=O)(=O)Nc2ccc(CC(C)(C)NCC)cc2)cc1 | 1% | 30 nM | – |
| CCCCc1ccc(NC(=O)Nc2ccc(S(=O)(=O)Nc3ccc(CC(C)(C)N)cc3)cc2)cc1 | 1% | 28 nM | – |
| CCc1ccc(NC(=O)Nc2ccc(S(=O)(=O)Nc3ccc(CC(C)(C)N)cc3)cc2)cc1 | 1% | 14 nM | – |

| SMILES | Activity [1] | IC50 [2] | further results |
| --- | --- | --- | --- |
| CC(C)(N)Cc1ccc(NS(=O)(=O)c2ccc(NC(=O)NC(C)(C)c3cccc4ccccc34)cc2)cc1 | – | 2 nM | – |
| CCCCCCNC(=O)Nc1ccc(S(=O)(=O)Nc2ccc(CN)cc2)cc1 | 5% | 1720 nM | – |
| CCCCCNC(=O)Nc1ccc(S(=O)(=O)Nc2ccc(CC(C)(C)N)cc2)cc1 | 6% | 241 nM | – |
| Cc1ccccc1NC(=O)Nc1ccc(S(=O)(=O)Nc2ccc(CC(C)(C)N)cc2)cc1 | 1% | 161 nM | – |
| CCCCCCNC(=O)Nc1ccc(S(=O)(=O)Nc2ccc(CCC(C)(C)N)cc2)cc1 | 3% | 310 nM | – |
| CC(C)(N)Cc1ccc(NS(=O)(=O)c2ccc(NC(=O)NCCc3ccccc3)cc2)cc1 | 1% | 138 nM | – |
| CCCCNC(=O)Nc1ccc(S(=O)(=O)Nc2ccc(CC(C)(C)N)cc2)cc1 | 1% | 474 nM | – |
| CC(C)(N)Cc1ccc(NS(=O)(=O)c2ccc(NC(=O)NCc3cccc4ccccc34)cc2)cc1 | – | 21 nM | – |
| CC(C)NC(=O)Nc1ccc(S(=O)(=O)Nc2ccc(CC(C)(C)N)cc2)cc1 | 1% | 846 nM | – |
| CCNC(=O)Nc1ccc(S(=O)(=O)Nc2ccc(CC(C)(C)N)cc2)cc1 | 4% | 5620 nM | – |
| CCCCCCNC(=O)Nc1ccc(S(=O)(=O)Nc2ccc(CCN)cc2)cc1 | 5% | 272 nM | – |
| CCCCCCNC(=O)Nc1ccc(S(=O)(=O)Nc2ccc(CC)cc2)cc1 | – | – | inhibition [3]: 47% |
| CCCCCCCNC(=O)Nc1ccc(S(=O)(=O)Nc2ccc(CC(C)(C)N)cc2)cc1 | 3% | 97 nM | – |
| CCCCCCNC(=O)Nc1ccc(S(=O)(=O)Nc2cccc(CCCN)c2)cc1 | 51% | 429 nM | – |
| CCCCCCNC(=O)Nc1ccc(S(=O)(=O)Nc2ccc(CC(C)(C)N)cc2)cc1 | 4% | 46 nM | IC50 [6]: 5200 nM; EC50 [7]: > 10000 nM |
| CCCCCCNC(=O)Nc1ccc(S(=O)(=O)Nc2ccccc2)cc1 | – | 4300 nM | – |
